The source of these data is ChEMBL document CHEMBL1153132, “Novel sulfamoyl benzamides as selective CB(2) agonists with improved in vitro metabolic stability” (Bioorg Med Chem Lett, 2010).

In data set [1] the target is T1, Cannabinoid receptor 2 (Homo sapiens, UniProt P34972). The data set is described as follows: Displacement of [3H]CP-55940 from human CB2 receptor. An outline of the steps:
(§1)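 Membranes with cloned human CB1 or CB2 receptors; test ligand displaces [3H]CP-55940; Ki values are geometric means of at least three separate determinations.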
Target sequence in this assay (P34972 whole entry): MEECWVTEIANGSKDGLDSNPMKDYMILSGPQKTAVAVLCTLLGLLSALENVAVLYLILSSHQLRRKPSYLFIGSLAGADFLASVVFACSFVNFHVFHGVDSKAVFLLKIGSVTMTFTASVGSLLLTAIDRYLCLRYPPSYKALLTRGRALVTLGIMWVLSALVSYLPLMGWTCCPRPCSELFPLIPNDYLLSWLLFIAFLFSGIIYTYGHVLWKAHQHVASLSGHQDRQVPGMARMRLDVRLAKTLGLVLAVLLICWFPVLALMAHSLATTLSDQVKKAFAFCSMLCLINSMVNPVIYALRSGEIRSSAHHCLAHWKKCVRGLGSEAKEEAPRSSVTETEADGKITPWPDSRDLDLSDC

The test system of data set [2] is Liver microsomes. The data set is described as follows: Metabolic stability in human liver microsomes. It counts as ADME, Microsome. An outline of the steps: (§2)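 Parent compound incubated with rat (RLM) or human (HLM) liver microsomes for 30 min; result given as % parent remaining.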
In general terms: Liver microsomes are a subcellular fraction often used to study metabolism.

Data set [3] deals with Cannabinoid receptor 1 (Homo sapiens, UniProt P21554). The data set is described as follows: Displacement of [3H]CP-55940 from human CB1 receptor. An outline of the steps: as §1
Sequence of Cannabinoid receptor 1 (P21554 whole entry): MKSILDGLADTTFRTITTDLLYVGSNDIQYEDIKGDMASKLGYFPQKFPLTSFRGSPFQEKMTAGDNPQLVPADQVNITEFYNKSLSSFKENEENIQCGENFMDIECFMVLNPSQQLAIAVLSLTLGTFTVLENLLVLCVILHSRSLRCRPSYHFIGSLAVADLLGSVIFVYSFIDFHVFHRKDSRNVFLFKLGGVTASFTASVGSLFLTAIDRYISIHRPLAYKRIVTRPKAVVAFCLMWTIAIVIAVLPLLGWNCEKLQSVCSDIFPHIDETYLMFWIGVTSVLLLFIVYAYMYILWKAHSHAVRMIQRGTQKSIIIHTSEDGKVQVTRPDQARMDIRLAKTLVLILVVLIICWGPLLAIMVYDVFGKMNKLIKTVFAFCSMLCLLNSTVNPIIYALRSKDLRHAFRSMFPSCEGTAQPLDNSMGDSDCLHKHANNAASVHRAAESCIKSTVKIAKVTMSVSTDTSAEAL
The target of data set [4] is T2, Cannabinoid receptor 2 (Rattus norvegicus, UniProt Q9QZN9).
T2 sequence (Q9QZN9 whole entry): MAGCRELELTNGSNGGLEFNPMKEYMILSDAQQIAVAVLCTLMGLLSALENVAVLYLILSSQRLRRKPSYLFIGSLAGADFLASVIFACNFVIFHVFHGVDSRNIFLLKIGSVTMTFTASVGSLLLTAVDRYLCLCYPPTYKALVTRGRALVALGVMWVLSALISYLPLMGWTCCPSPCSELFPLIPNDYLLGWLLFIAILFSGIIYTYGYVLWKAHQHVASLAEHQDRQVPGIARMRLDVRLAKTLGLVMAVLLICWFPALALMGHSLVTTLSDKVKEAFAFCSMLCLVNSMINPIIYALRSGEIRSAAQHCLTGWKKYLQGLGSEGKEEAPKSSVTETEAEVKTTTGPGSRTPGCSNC
The data set is described as follows: Agonist activity at rat brain CB2 receptor by GTPgammaS binding assay. It counts as functional.

Data set [5] concerns Liver microsomes. Description: Metabolic stability in rat liver microsomes. It counts as ADME, Microsome. An outline of the steps:
as §2

Data set [6] is filed under the species Homo sapiens. Description: Selectivity, ratio of Ki for human CB1 to Ki for human CB2. Put shortly:
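Ki at each receptor came from displacement of [³H]CP-55940 binding in membranes containing cloned human CB₁ or CB₂ receptor. Ki values are geometric means of at least three separate determinations. Selectivity is Ki CB₁ divided by Ki CB₂.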

The test system of data set [7] is Rattus norvegicus. Description: Antiallodynic effect against rat hind paw insition model assessed as paw withdrawal at 30 mg/kg, ip. It counts as functional, organism-based. Also on record: dose 30 mg/kg. Put shortly: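 Rat hindpaw incision surgery model with vehicle and morphine treatment groups. Mechanical paw withdrawal threshold of the left hindpaw was followed over time. Data are mean ± SEM; one-way ANOVA with post-hoc protected t-test versus the vehicle-treated surgery group.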

Data set [8] is described as follows: AUC (0 to infinity) in Sprague-Dawley rat at 1 mg/kg, iv. Also on record: time infinity, dose 1 mg/kg, route intravenous. It counts as ADME, organism-based. The following applies: plasma.
Data set [9] in a line: Oral bioavailability in Sprague-Dawley rat at 100 mg/kg. It counts as ADME, organism-based. The settings on record: in vivo. Put shortly: (§3)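 Male Sprague-Dawley rats dosed 100 mg/kg po. Cmax and oral F are mean ± SD of three animals; F is referenced to a 1.0 mg/kg iv dose; Tmax is given as median and range.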
Data set [10] can be described thus: Clearance in Sprague-Dawley rat at 1 mg/kg, iv. Also on record: dose 1 mg/kg, route intravenous. It counts as ADME, organism-based. The following applies: in vivo.
The nature of data set [11]: Cmax in Sprague-Dawley rat at 100 mg/kg, po. It counts as ADME, organism-based. Also on record: dose 100 mg/kg, route oral. The following applies: in vivo. Put shortly: as §3
The nature of data set [12]: AUC (0 to infinity) in Sprague-Dawley rat at 100 mg/kg, po. It counts as ADME, organism-based. The arrangement: time infinity, dose 100 mg/kg, route oral. The settings on record: plasma.
Data set [13] can be described thus: Volume of distribution at steady state in Sprague-Dawley rat at 1 mg/kg, iv. It counts as ADME, organism-based. Also on record: dose 1 mg/kg, route intravenous. The settings on record: in vivo, read-out: Vdss.
Data set [14] can be described thus: Half life in Sprague-Dawley rat at 1 mg/kg, iv. It counts as ADME, organism-based. Also on record: dose 1 mg/kg, route intravenous. The following applies: in vivo.
The nature of data set [15]: Tmax in Sprague-Dawley rat at 100 mg/kg, po. It counts as ADME, organism-based. Also on record: dose 100 mg/kg, route oral. The settings on record: in vivo. Put shortly: as §3
The target in data set [16] is T1, Cannabinoid receptor 2. The data set is described as follows: Inhibition of [3H]CP-55940 binding to human CB2 receptor at 10 uM.
Target sequence in this assay (P34972 whole entry, looked up): as the sequence (P34972 whole entry) above

The source made the active and inactive calls.

For the molecule `Cc1cc(NC(=O)C(C)(C)c2ccccc2)cc(S(=O)(=O)N2CCOCC2)c1C`, the Ki – broadly, the equilibrium dissociation constant of an inhibitor or competing ligand from its target – in data set [1] came out at 120 nM.
Regarding `CCCC(C)(C)C(=O)Nc1cc(C)c(C)c(S(=O)(=O)N2CCOCC2)c1`, the Stability in [2] is 1%; in [5] it was 9%. Moreover, the Ki was 830 nM in data set [3] and 9.7 nM in data set [1]. Moreover, in [4], the EC50 (usually the concentration that produces a half-maximal response) turned out to be 21 nM. Also, the Ratio Ki in data set [6] came to 86.
For the molecule `CCC(C)(C)C(=O)Nc1cc(S(=O)(=O)N2CCOCC2)c(C)cc1C`, the Ki in data set [1] amounted to 760 nM.
For the molecule `CCC(C)(C)C(=O)Nc1cc(C)c(C)c(S(=O)(=O)N2CCOCC2)c1`, in data set [7], the result was Active. Besides, the AUC(0-inf) (as a rule, total exposure, with the tail of the curve extrapolated) stood at 237 ng·h/mL in [8] and 4800 ng·h/mL in [12]. Further, the bioavailability – broadly, dose-corrected exposure relative to a reference, in per cent – in data set [9] amounted to 22%. The clearance (commonly a measure of how efficiently the substance is removed, as volume per time) in [10] was 70 mL/min/kg. In addition, in [11], the Cmax (as a rule, the maximum level reached in the sampled fluid or tissue) stood at 1220 ng/mL. Further, in data set [13], the Vd came to 2.5 L/kg. Further, the results for the Stability in data set [2] and in [5] were 17% and 28%, respectively. The results for the inhibitory constant (Ki) in data set [3] and in data set [1] were 2500 nM and 17 nM, respectively. The half-life (commonly the time in which the quantity being followed falls by half) in data set [14] is 0.7 h. Also, the EC50 in data set [4] was 38 nM. In addition, the Ratio Ki in data set [6] came to 150. Also, the Tmax (as a rule, the time from dosing to the highest level) in data set [15] was 6 h.
As to `CCC(C)(C)C(=O)Nc1cc2c(c(S(=O)(=O)N3CCOCC3)c1)CCCC2`, the results for the Stability in [2] and in data set [5] were 1% and 2%, respectively. Further, the Ki in [3] came out at 1400 nM; in data set [1] it was 14 nM. The concentration for a half-maximal effect (EC50) in data set [4] is 1400 nM. Further, in [6], the Ratio Ki was 100.
Take `CCC(C)(C)C(=O)Nc1cc(S(=O)(=O)N2CCOCC2)cc(C)c1C`: the inhibition – broadly, the relative decrease from the control value, in per cent – in data set [16] is 15%.
In the case of `CCC(C)(C)C(=O)Nc1cc(C)c(C)c(S(=O)(=O)N2CCS(=O)(=O)CC2)c1`, the inhibition in data set [16] worked out at 18%. Moreover, the values for the Stability in [2] and in data set [5] were 1% and 10%, respectively. For the same molecule, the concentration giving a half-maximal response (EC50) in data set [4] is 20 nM. The Ki in [1] worked out at 8.4 nM.
For the molecule `CCC(C)(C)C(=O)Nc1cc(C)c(C)c(S(=O)(=O)N2CC[C@H](O)C2)c1`, in data set [16], the inhibition turned out to be 6.3%. Besides, the EC50 in [4] is 73 nM. For the same molecule, the inhibition constant Ki in [1] is 90 nM.
With `CCC(C)(C)C(=O)Nc1cc(C)c(C)c(S(=O)(=O)NCC2CC2)c1`, the Ki in [3] amounted to 3800 nM; in data set [1], 66 nM. The molecule further came in with an EC50 in data set [4] of 135 nM. In addition, in data set [6], the Ratio Ki was found to be 57.
For the molecule `CCC(C)(C)C(=O)Nc1cc(C)c(C)c(S(=O)(=O)N2CCCCCC2)c1`, the Stability in data set [2] and in [5] was 0% each time. For the same molecule, the inhibition constant (Ki) in data set [3] stood at 1800 nM; in [1], 9 nM. A half-maximal response in data set [4] (EC50) required 22 nM. In data set [6], the Ratio Ki turned out to be 200.
Consider `Cc1ccc(NC(=O)C2C(C)(C)C2(C)C)cc1S(=O)(=O)N1CCOCC1`, for which the Stability in data set [2] is on record as 1%; in data set [5], 2%. Further, the midpoint of the response in data set [4], the EC50, lay at 11 nM. The Ratio Ki in [6] amounted to 150.
For `CCC(C)(C)C(=O)Nc1cc(C)c(C)c(S(=O)(=O)N2CCCCC2)c1`, the Stability in [2] and in [5] was 0% in each case. In addition, the inhibition constant (Ki) in data set [3] stood at 650 nM; in data set [1], 2.7 nM. In data set [4], it took 13 nM to reach a half-maximal effect (EC50). Also, the Ratio Ki in data set [6] was 240.
Take `Cc1cc(NC(=O)C(C)(C(F)(F)F)C(F)(F)F)cc(S(=O)(=O)N2CCOCC2)c1C`: the Stability in data set [2] is reported as 11%; in [5] it was 22%. Also, the Ki in data set [3] stood at 780 nM; in data set [1] it was 6.6 nM. The molecule also showed a concentration giving a half-maximal response (EC50) in data set [4] of 11 nM. The Ratio Ki in [6] turned out to be 120.
Take `Cc1cc(NC(=O)C2C(C)(C)C2(C)C)cc(S(=O)(=O)N2CCOCC2)c1C`: the Stability is 17% in [2] and 31% in data set [5]. In addition, the figures for the Ki in data set [3] and in data set [1] were 1100 nM and 16 nM, respectively. This molecule also yielded an EC50 in data set [4] of 66 nM. In addition, the Ratio Ki in [6] is 69.
Consider `COCCC(C)(C)C(=O)Nc1cc(C)c(C)c(S(=O)(=O)N2CCOCC2)c1`, for which the affinity in data set [1] corresponds to a Ki of 110 nM. This counts as sub-micromolar.
As for `Cc1cc(NC(=O)C(C)(C)C)cc(S(=O)(=O)N2CCOCC2)c1C`, the Stability in data set [2] came out at 52%; in data set [5], 37%. The inhibition constant Ki was 3100 nM in data set [3] and 40 nM in [1]. Also, a half-maximal response in data set [4] (EC50) required 90 nM. The Ratio Ki in data set [6] was determined as 78.
In the case of `CCC(C)(C)C(=O)Nc1ccc(C)c(S(=O)(=O)N2CCOCC2)c1`, the affinity in [1] corresponds to a Ki of 290 nM.
`CCC(C)(C)C(=O)Nc1cc2c(c(S(=O)(=O)N3CCOCC3)c1)CCC2`: the Stability was 10% in [2] and 9% in data set [5]. Further, the Ki in data set [3] is 1700 nM; in data set [1] it was 12 nM. The molecule also registered an EC50 in [4] of 1700 nM. Further, the Ratio Ki in data set [6] worked out at 140.
In the case of `Cc1cc(NC(=O)C(C)(C)O)cc(S(=O)(=O)N2CCOCC2)c1C`, the affinity in data set [1] corresponds to a Ki of 2080 nM.
The same measure, in the same setting: the same measure for `CCC(C)(C)C(=O)Nc1cc(S(=O)(=O)N2CCOCC2)c(C)c(C)c1C`: 410 nM.
For the molecule `CCCCC(C)(C)C(=O)Nc1cc(C)c(C)c(S(=O)(=O)N2CCOCC2)c1`, the Stability in data set [2] and in [5] was 0% throughout. Also, the results for the inhibition constant Ki in [3] and in data set [1] were 140 nM and 1.1 nM, respectively. This molecule had an EC50 in data set [4] of 82 nM. Moreover, in [6], the Ratio Ki came to 130.
On to `CCC(C)(C)C(=O)Nc1cc(C)c(C)c(S(=O)(=O)NC2CCCC2)c1`, for which the Ki in data set [3] stood at 3400 nM; in [1], 94 nM. In data set [4], this molecule gave an EC50 of 98 nM. In addition, the Ratio Ki in data set [6] was found to be 36.
With `CCC(C)(C)C(=O)Nc1cc(C)c(C)c(S(=O)(=O)N2CCSC2)c1`, the Stability in data set [2] and in [5] was 0% each time. Besides, the Ki came to 2100 nM in [3] and 6.9 nM in data set [1]. This molecule also gave an EC50 in data set [4] of 12 nM. Besides, in [6], the Ratio Ki was found to be 300.
Consider `CCC(C)(C)C(=O)Nc1cc(C)c(C)c(S(=O)(=O)N2CCC[C@@H]2CO)c1`, for which, in data set [16], the inhibition was found to be 8.3%. In data set [4], this molecule registered a half-maximal effective concentration (EC50) of 98 nM. In data set [1], the affinity corresponds to a Ki of 43 nM.
